Series [1] concerns 7 dpf zebrafish larvae. Briefly: zebrafish strobe light response. The class given is in vivo, Danio rerio. The conditions noted are these: for switch of strobe light response from freezing to escape behavior (in words): dose curves, freezing index, 7 dpf larvae, 1 hr incubation. The procedure, abridged:
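7 dpf larvae (EkkWill; TuAB sigmar1 frameshift mutants vs WT siblings) raised in 10 mM HEPES-E3 at 28 °C, 10 per well. Compound added at 1:100 from stock, 1 hr at 28 °C in ambient light; genetic tests included 10 μM scopolamine. Infrared video across alternating 1-min dark/strobe periods. Freezing index = third-quartile motion, strobe minus dark. 12 wells/dose; switching concentration taken from the dose-curve zero intercept.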

For series [2], the target named is sigma-1 receptor (Cavia porcellus, UniProt Q60492). In words: sigma-1 radioligand competition binding assay. On the set-up: species or system rodent.
Chain of sigma-1 receptor (Q60492 whole entry): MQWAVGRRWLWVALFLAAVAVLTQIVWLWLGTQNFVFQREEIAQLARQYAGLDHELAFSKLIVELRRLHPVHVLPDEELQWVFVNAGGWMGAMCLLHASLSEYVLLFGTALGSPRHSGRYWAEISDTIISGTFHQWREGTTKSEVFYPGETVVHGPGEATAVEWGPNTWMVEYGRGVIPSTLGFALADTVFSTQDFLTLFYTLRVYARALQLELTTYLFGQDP

“Also recorded” adds a separate entry of the source.

As to `Cc1cccc(NC(=O)CCN2CCNCC2)c1` [Compound 27, 3-(piperazin-1-yl)-N-(m-tolyl)propanamide], the “switch of strobe light response from freezing to escape behavior (in words)” value in series [1] is “no effect; also recorded: ineffective at modulating behavior”. Also, the “sigma-1 binding (in words)” value in series [2] was “lost its binding potency at sigma-1”.

`CC(N)Cc1ccccc1` (centres unmarked) [amphetamine]: the “switch of strobe light response from freezing to escape behavior (in words)” value in series [1] is listed as “did not cause strobe-induced”.

Consider `COC(=O)[C@H]1[C@@H](OC(=O)c2ccccc2)C[C@@H]2CC[C@H]1N2C` [cocaine], for which the “switch of strobe light response from freezing to escape behavior (in words)” value in series [1] is recorded as “did not cause strobe-induced”.

For the molecule `COC(=O)C(c1ccccc1)C1CCCCN1` (centres unmarked) [methylphenidate], the “switch of strobe light response from freezing to escape behavior (in words)” value in series [1] is reported as “did not cause strobe-induced”.

Turning to `COc1ccccc1N1CCN(CC(O)COc2cccc3ccccc23)CC1` (centres unmarked) [naftopidil], in series [1] (5 μM), the “switch from freezing to escape at 5 μM” value was “just barely switched the zebrafish response from freezing to escape”. Besides, the “immobilization of larvae at 10 μM” value in series [1] (10 μM, presumably due to toxicity) is listed as “completely immobilized the larvae”.

Turning to `CN1CCC[C@H]1c1cccnc1` [nicotine], in series [1], the “switch of strobe light response from freezing to escape behavior (in words)” value was “did not cause strobe-induced”.

(Values after paper PMC4912403 (Nature chemical biology, 2016).)
